# From PubChem
# T cell HTS: modulates CD8 T cell binding to vesicles; 2C CD8+ T cell-vesicle binding, flow cytometry; stronger effect = lower value; response (vesicle binding), % at 7 µM; actives 0.068% (n = 330,000); AID 2052;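 active means response, share of CD8 T cells binding vesicles, and their 90th percentile fluorescence all below set limits, cut at about 80% in these data, passing the limit was not always enough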;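 further: values below 100% mean blocked vesicle binding to the CD8+ T cells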
#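 Read-out – percent CD8+ FL2 mean versus row control · System – murine 2C transgenic CD8+ T lymphocytes · Times – 1.5 h cell–vesicle binding at 37 °C, then 20 min icy labelling · Control set – naked vesicles low, QL9 vesicles with vehicle high · Detection – cytometric PE anti-B7-1 and Alexa647 anti-CD8 signals after 1% paraformaldehyde fixation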
# Pemphigus Ab inh: blocks pemphigus antibody binding to human desmoglein-3 | P32926 | DSG3-coupled beads, scFv-anti-DSG3-GFP binding, flow cytometry; stronger effect = lower value | binding (percent of control), % at 10 µM | actives 0.48% (n = 310,000) | AID 588358;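 active means binding more than 3 SD below its plate's average and above zero; inconclusive means below that plate limit but binding exactly zero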;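 further: hits lower antibody fragment binding to DSG3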
# Target sequence (P32926 whole entry, looked up, the tested form may be a part): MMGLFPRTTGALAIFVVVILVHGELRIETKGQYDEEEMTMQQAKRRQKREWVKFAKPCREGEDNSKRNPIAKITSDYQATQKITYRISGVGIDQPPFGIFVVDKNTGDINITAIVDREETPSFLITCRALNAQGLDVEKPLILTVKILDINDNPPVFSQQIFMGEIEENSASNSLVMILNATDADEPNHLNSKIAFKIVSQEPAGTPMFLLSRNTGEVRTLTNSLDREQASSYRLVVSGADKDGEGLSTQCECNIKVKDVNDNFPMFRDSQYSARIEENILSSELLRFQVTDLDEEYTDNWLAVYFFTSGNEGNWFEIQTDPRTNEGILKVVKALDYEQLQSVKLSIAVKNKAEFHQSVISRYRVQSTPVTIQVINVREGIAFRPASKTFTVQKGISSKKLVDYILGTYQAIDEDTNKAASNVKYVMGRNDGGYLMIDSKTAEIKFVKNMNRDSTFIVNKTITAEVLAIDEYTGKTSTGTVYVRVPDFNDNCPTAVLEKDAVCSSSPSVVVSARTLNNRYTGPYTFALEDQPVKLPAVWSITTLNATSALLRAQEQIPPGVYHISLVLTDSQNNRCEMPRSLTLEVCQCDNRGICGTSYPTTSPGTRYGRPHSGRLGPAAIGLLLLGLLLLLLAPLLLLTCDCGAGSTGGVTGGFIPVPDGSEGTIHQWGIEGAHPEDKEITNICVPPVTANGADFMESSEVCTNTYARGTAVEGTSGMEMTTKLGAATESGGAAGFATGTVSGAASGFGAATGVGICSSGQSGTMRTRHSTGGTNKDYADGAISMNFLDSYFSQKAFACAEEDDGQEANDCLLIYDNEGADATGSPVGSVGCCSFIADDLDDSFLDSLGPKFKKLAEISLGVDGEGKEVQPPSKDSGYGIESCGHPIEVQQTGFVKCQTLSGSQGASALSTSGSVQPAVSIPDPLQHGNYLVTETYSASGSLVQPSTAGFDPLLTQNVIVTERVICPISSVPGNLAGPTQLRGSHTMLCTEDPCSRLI
# HDAC3 inhib: inhibitors of human histone deacetylase 3 | O15379 | inhibition, % at 8.3 µM | recombinant HDAC3, fluorogenic peptide/trypsin coupled, fluorescence | actives 0.15% (n = 320,000) | AID 2718; in the data active means inhibition above about 26%, passing the limit was not always enough; inconclusive means no clear call, values can overlap the other calls
# Arr AP2 block: blocks beta-arrestin peptide binding to AP2 adaptin. actives 0.31% (n = 340,000). AID 504490. FITC-arrestin peptide / GST-AP2 beads, flow cytometry; AP2 beta2 appendage carries R879A mutation. inhibition, % at 10 µM;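 active means inhibition above a set limit, near 3 SD of compounds lacking own fluorescence, cut at about 54% in these data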
#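 Test system: GST-tagged AP2 beta2-adaptin appendage (R879A) on 4 µm glutathione beads; also added: fluorescein-tagged arrestin peptide at 50 nM final; timing: 12 min plus 1 h, RT; signal: flow cytometry, FL1 (488/535 nm); read-out: percent drop in bead-associated FITC signal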
# JMJD2C inh: human JMJD2C demethylase inhibition | Q9H3R0 | GST-JMJD2C(1-420) H3K9me3 demethylation, DELFIA europium | inhibition, % at 2.35 µM | actives 0.069% (n = 330,000) | AID 2099;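 active means more than half of a compound's replicate wells show inhibition beyond 50%, single wells judged on their own value; inconclusive means some, but no more than half, of replicates pass 50% inhibition; inactive means no replicate passes 50% inhibition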;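 further: signal counts dimethyl H3K9 product captured on neutravidin plate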
# LANA-H2A inh: blocks KSHV LANA binding to histone H2A/H2B; Q9QR71; cell-free LANA-H2A/H2B peptide, fluorescence polarization; actives 0.6% (n = 320,000); AID 2629; inhibition, % (test concentration not listed); in the data active means inhibition mostly above about 10%, no sharp cut-off; inactive means mostly below about 6.7%
# Arr-AP2 CP1: inhibitors of human beta-arrestin and AP2 interaction. shares compounds with Arr AP2 block. GST-AP2 beads, FITC arrestin peptide binding, flow cytometry; GST-fused beta2-adaptin appendage, R879A mutant. inhibition, % at 10 µM. actives 2% (n = 1,300). AID 504908;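 active means inhibition above a set limit, roughly 3 SD of non-fluorescent compound noise, cut at about 38% in these data; inactive means inhibition at or below that limit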;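 further: loss of bead fluorescence from 50 nM FITC arrestin peptide bound to appendage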
# GST GSH counter: counter-screen for beta-arrestin AP2 inhibitors: GST-GSH bead binding; shares compounds with Arr AP2 block; GST-fluorescein binding to GSH beads, fluorescence; inhibition, % at 10 µM; actives 2% (n = 1,300);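 active means inhibition above 50%, about 3 SD of the inhibition seen with non-fluorescent compounds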;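 further: fluorescein maleimide labelled GST captured on 4 micron glutathione beads; higher means more loss of bead fluorescence from quenching or blocked binding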
# A number is an active result; i = inactive; ? = inconclusive; nt = no result given. Most compounds without a hit are left out; they make up all but 1.6% or so of the library.
SMILES,T cell HTS,Pemphigus Ab inh,HDAC3 inhib,Arr AP2 block,JMJD2C inh,LANA-H2A inh,Arr-AP2 CP1,GST GSH counter
Cc1cc(C)cc(NC(=O)c2cccc3c2C(=O)N(C2CCCCC2)C3)c1,i,i,i,62,i,i,i,i
CCCCCCN1C=C/C(=C\C=C(C#N)C#N)c2ccccc21,i,i,i,75,i,i,i,i
O=c1sc(N2CCN(c3ccccc3F)CC2)nc2ccsc12,i,i,i,i,i,i,nt,nt
O=C(CCN=C1NS(=O)(=O)c2ccccc21)Nc1ccc(Cl)cc1F,i,i,i,i,i,i,nt,nt
O=C(CSc1nnnn1-c1ccccc1)Nc1ccc(N2CCOCC2)c(Cl)c1,i,i,i,i,i,i,nt,nt
CC(=O)N1CCN(C(=O)c2ccc(S(=O)(=O)Nc3ccccc3F)cc2)CC1,i,?,i,i,i,i,nt,nt
CCOc1ccccc1N1CCN(C(=O)CC(C)(C)C)CC1,i,i,i,55,i,i,i,i
CCOc1ccc(NC(=O)c2ccncc2)cc1,i,i,i,i,i,i,nt,nt
COc1ccccc1Nc1nc2c(C)cccc2cc1C#N,i,i,i,57,i,i,i,i
CCc1ccc(CNC(=O)CCn2ccc3cc(S(=O)(=O)N4CCCC4)ccc32)cc1,i,i,i,i,i,i,nt,nt
O=C(CS(=O)(=O)c1ccc(Cl)cc1)N1CCN(c2ccccc2)CC1,nt,i,nt,nt,nt,nt,nt,nt
CCCOC(=O)CSc1nc(N)c(C#N)c(-c2ccco2)c1C#N,i,nt,i,i,i,i,nt,nt
CCOC(=O)C1=C(COC(=O)COc2ccc(C#N)cc2)NC(=O)NC1C (stereo not drawn),i,nt,i,i,i,i,i,i
Fc1ccccc1Oc1nc(-c2ccncc2)nc2ccccc12,i,i,i,i,i,i,nt,nt
COc1ccc(N(C)C(=O)C2CCN(S(=O)(=O)c3cccc4nonc34)CC2)c(OC)c1,i,i,i,i,i,i,nt,nt
O=C(CCn1nc(-c2ccc(Cl)cc2)ccc1=O)NCc1ccccn1,i,i,i,79,i,i,i,i
Cc1ccccc1N(C(=O)CCC(=O)Nc1ccccn1)C(C(=O)NC(C)C)c1ccc(F)cc1 (stereo not drawn),i,nt,i,i,i,i,nt,nt
O=C(Nc1ccnn1C1CCN(C2CCCC2)CC1)c1ccccc1,i,i,i,i,i,i,nt,nt
COc1cc2c(cc1NC(=O)COc1ccccc1OC)oc1ccccc12,i,i,i,i,i,i,i,i
Cc1cc(NC(=O)c2cnn3c(C(F)(F)F)cc(-c4ccccc4)nc23)no1,i,i,i,i,i,i,i,i
CCOC(=O)C1=C(COC(=O)COc2ccccc2C#N)NC(=O)NC1C (stereo not drawn),i,i,i,i,i,i,i,i
CC(C)c1nc2sc3c(NCc4ccco4)ncnc3c2c2c1COC(C)(C)C2,i,i,i,101,i,i,i,i
Cc1ccc(C)c(N2CCN(c3ccncc3N)CC2)c1,i,i,nt,55,i,i,i,i
CCOC(=O)C1=C(COC(=O)COc2ccc(C(C)=O)cc2)NC(=O)NC1C (stereo not drawn),i,i,i,i,i,i,i,i
CCc1cc(=O)[nH]c(SCCc2ccccc2)n1,i,i,i,i,i,i,nt,nt
SMILES,T cell HTS,Pemphigus Ab inh,HDAC3 inhib,Arr AP2 block,JMJD2C inh,LANA-H2A inh,Arr-AP2 CP1,GST GSH counter
OC(CCCN1CCCCC1)(c1ccccc1)c1ccc(C(F)(F)F)cc1 (stereo not drawn),nt,i,nt,i,nt,nt,nt,nt
CCN(CC(=O)Nc1c(F)cccc1F)C(=O)c1cccc(S(=O)(=O)N2CCCc3ccccc32)c1,nt,i,nt,i,nt,nt,nt,nt
O=C(CSc1nc2ccccc2c(=O)n1Cc1ccc(F)cc1)NCc1cccs1,i,i,i,87,i,i,i,181
CC(c1ccccc1)n1c(Cn2ncc3ccccc3c2=O)n[nH]c1=S (stereo not drawn),i,i,i,54,i,i,i,i
CSc1nc2ccc(NC(=O)c3ccco3)cc2s1,i,i,i,i,i,i,nt,nt
O=C(COc1ccc(Cl)cc1Cl)N(C1CCCCC1)C1CCS(=O)(=O)C1 (stereo not drawn),i,i,i,i,i,i,nt,nt
CC(C)(C)c1ccc(C(=O)NCC(=O)NNC(=O)c2ccccc2O)cc1,i,i,i,77,i,i,i,i
CCCCSC(=S)N(C)C1CCS(=O)(=O)C1 (stereo not drawn),i,i,i,98,i,i,i,i
COc1cc2c(cc1NC(=O)CSc1ccc(C)cc1)oc1ccccc12,i,i,i,i,i,i,i,i
CCOC(=O)c1cc(C)nc(SC)c1C#N,i,nt,i,i,i,i,nt,nt
COc1ccc(S(=O)(=O)N2CCCC(C(=O)N3CCCC3)C2)cc1OC (stereo not drawn),i,i,i,69,i,i,i,i
CC1=CC(=O)c2ccccc2C1=O,i,i,i,i,i,i,nt,nt
COC(=O)c1cc2c(C)nn(-c3ccccc3)c2s1,i,nt,i,i,i,i,nt,nt
CC(Oc1ccc(Br)cc1)C(=O)N1CCC(C(N)=O)CC1 (stereo not drawn),i,i,i,59,i,i,i,i
CCS(=O)(=O)N1Cc2ccccc2CC1C(=O)N(C)CC(=O)Nc1ccc(OC)cc1 (stereo not drawn),i,nt,i,i,i,i,nt,nt
CCCn1c(C)cc(/C=C(\C#N)C(=O)OCC(=O)N(CC)c2c(N)n(Cc3ccccc3)c(=O)[nH]c2=O)c1C,nt,nt,nt,i,nt,nt,nt,nt
CCOC(=O)C1=C(COC(=O)COc2ccc(C(=O)CC)cc2)NC(=O)NC1C (stereo not drawn),i,i,i,i,i,i,i,i
Cc1cc(C)c(C(=O)N2CCCC(CNS(=O)(=O)c3cccs3)C2)o1 (stereo not drawn),i,nt,i,i,i,i,nt,nt
C[C@H]1CN([C@@H](C)CO)C(=O)CCCn2nncc2CO[C@@H]1CN(C)S(=O)(=O)c1ccc(Oc2ccccc2)nc1,nt,i,nt,nt,nt,nt,nt,nt
COc1ccc(CC(=O)Nc2c3c(nn2-c2cccc(Cl)c2)CS(=O)(=O)C3)cc1,i,i,i,i,i,i,nt,nt
O=C(Oc1ccc2ccc(=O)oc2c1)N1CCOCC1,i,i,i,55,i,i,i,i
